# Measurements gathered from unrelated publications.
# Protocols differ between the studies behind these lines.
# Target: MAP/microtubule affinity-regulating kinase 3 (MARK3, Homo sapiens, UniProt P27448)
SMILES,test,setting,remaining binding [%]
c1cncc(-c2cccc(Nc3nccc(NC4CCCCC4)n3)c2)c1,"binding, competition with immobilised ligand",10 µM,99
Cc1cnc(Nc2ccc(C(=O)N3CCC(N4CCCC4)CC3)cc2)nc1-c1cc2ccccc2s1,"binding, competition with immobilised ligand",1 µM,100
C[C@H](c1cccc(C#N)c1)n1cc(Cl)cc(C(N)=O)c1=N,"cell-free assay, competition with immobilised ligand",1 µM,100
CN(CCCC(F)(F)F)c1nccc(-c2cnn3ncccc23)n1,binding,1 µM,100
O=C(NCc1ncc(C(F)(F)F)cc1Cl)c1ccc2c(c1)C1(CCS(=O)(=O)CC1)[C@H](C1CC1)N2S(=O)(=O)c1ccc(F)cc1,"cell-free assay, competition with immobilised ligand",1 µM,89
N[C@@H]1CCN(c2nccc(-c3cnn4ncccc34)n2)C1,binding,1 µM,100
O=C(NCCCN1CCOCC1)c1ccc(Nc2ncc(Cl)c(-c3ccc(Cl)s3)n2)cc1,"binding, competition with immobilised ligand",1 µM,100
COc1ccnn2ncc(-c3ccnc(N(C)C)n3)c12,binding,1 µM,44
C=CC(=O)N1CCC(C(=O)NCC(=O)N2CCN(c3nc(-c4cnc(N)nc4C(F)F)nc(N4CCOCC4)n3)CC2)CC1,"binding, competition with immobilised ligand",1 µM,65
Cc1c(C(=O)O)cc(-c2ccc(C3CCNCC3)cc2)c2ccc(-c3ccc(C(F)(F)F)cc3)cc12,"binding, competition with immobilised ligand",1 µM,100
CNC(=O)[C@@H]1CC[C@@H](n2c(-c3ccc4cnccc4c3)nc3ccc(C(=O)NCc4cccc(C(N)=O)c4)cc32)C1,"binding, competition with immobilised ligand",1 µM,59
O=C(NCCCN1CCOCC1)c1ccc(Nc2nccc(-c3cc4ccccc4s3)n2)cc1,"binding, competition with immobilised ligand",1 µM,100
C[C@@H]1CN(c2ccc3ncc(-c4ccc5[nH]nc(C6CC6)c5c4)n3n2)C[C@H](C)O1,"binding, competition with immobilised ligand",0.5 µM,100
C[C@H]1CCN(c2nccc(-c3cnn4ncccc34)n2)C1,binding,1 µM,92
Cc1noc([C@H]2C[C@@H](c3ccc(C(F)(F)F)cc3)CN(C(=O)N3CCS(=O)(=O)C3)C2)n1,"cell-free assay, competition with immobilised ligand",1 µM,100
c1cnn2ncc(-c3ccnc(N4CCC45COC5)n3)c2c1,binding,1 µM,100
O=C(NCC1CCOCC1)c1n[nH]cc1NC(=O)c1c(F)cccc1F,"binding, competition with immobilised ligand",1 µM,100
CC(C)(C)c1ccc(-c2nc(CBr)nn2-c2cccc(O)c2)cc1,"cell-free assay, competition with immobilised ligand",10 µM,85
CO[C@H]1CC[C@H](CNc2ccc(S(=O)(=O)NC(=O)c3ccc(N4CCN(CC5=C(c6ccc(Cl)cc6)CC(C)(C)CC5)CC4)cc3Oc3cnc4[nH]ccc4c3)cc2[N+](=O)[O-])CC1,"cell-free assay, competition with immobilised ligand",1 µM,96
CCN1CCN(Cc2ccc(C(=O)Nc3ccc(C)c(Oc4ccc5c(c4)CC(=O)N5)c3)cc2C(F)(F)F)CC1,"binding, competition with immobilised ligand",1 µM,100
O=C(O)[C@H]1[C@H](Cn2nnc3ccccc3c2=O)CC[C@@H]1C(=O)c1ccc(OCCC2CCOCC2)cc1,"cell-free assay, competition with immobilised ligand",1 µM,100
CN(c1nccc(-c2cnn3ncccc23)n1)C1CC1,binding,1 µM,100
COc1cc(-c2cn(C3CCc4ccccc4N(CC(F)(F)F)C3=O)nn2)ccc1-n1ccc(C)n1 (stereo not drawn),"cell-free assay, competition with immobilised ligand",1 µM,100
COc1ncc2cc3ccccc3nc2c1C#N,"cell-free assay, competition with immobilised ligand",5 µM,100
